Results pooled from the literature.
CDK7 with cyclin H: Cyclin-dependent kinase 7, with cyclin H (CDK7, Homo sapiens, UniProt P50613)
PTGER4: Prostaglandin E2 receptor EP4 subtype (PTGER4, Homo sapiens, UniProt P35408)
PDE4D: 3',5'-cyclic-AMP phosphodiesterase 4D (PDE4D, Homo sapiens, UniProt Q08499)

O=C(Nc1cccnn1)N1CCN([C@@H]2CCOc3cc(C(F)(F)F)ccc32)CC1
inhibition (Bombesin receptor subtype-3 (BRS3, Homo sapiens, UniProt P32247); cell-free assay; 20 µM): 37%

CC[C@@]1(O)C(=O)OCc2c1cc1n(c2=O)Cc2cc3ccccc3nc2-1
inhibition (CDK7 with cyclin H; enzyme activity; inhibitor; ADP detection; 10 µM): 20.7%

CCOC(=O)C1=C(C)NC(c2ccccc2)=C(C(=O)OCc2ccccc2)C1C#Cc1ccccc1 (stereo not drawn)
inhibition (Adenosine receptor A2a (Adora2a, Mus musculus, UniProt Q60613); ligand displacement; radioligand; 10 µM; cell membranes): 0%

CN(C)C(=O)COC(=O)Cc1ccc(OC(=O)c2ccc(NC(=N)N)cc2)cc1
inhibition (Prothrombin (F2, Homo sapiens, UniProt P00734); enzyme activity; inhibitor; 50 µM): 99.1%

CC(C)N1CCC[C@H]1CNC(=O)c1cn(C2CCCC2)c(=O)c2c1c1ccccc1n2C
inhibition (PTGER4; ligand displacement; radioligand; 10 µM): 30%

CCN(CC)CCCC[C@H](NC(=O)[C@H](CC(C)C)NC(=O)[C@H](C)NC(=O)[C@H](Cc1ccccc1)NC(=O)c1ccc(C(C)(C)C)cc1)C(=O)N[C@@H](CO)C(=O)OC
inhibition (PTGER4; ligand displacement; radioligand; 10 µM): 5%

c1ccc(C(NCCNC(c2ccccc2)c2ccccc2)c2ccccc2)cc1
inhibition (3-hydroxy-3-methylglutaryl-coenzyme A reductase (HMGCR, Homo sapiens, UniProt P04035); enzyme activity; inhibitor; 10 µM): -2%

O=c1c(O)c(-c2ccc(O)c(O)c2)oc2cc(O)cc(O)c12
inhibition (PDE4D; enzyme activity; inhibitor; radiometric; 5 µM): 75.2%

C=C[C@H]1C[N@@]2CC[C@H]1C[C@@H]2[C@@H](O)c1ccnc2ccccc12
inhibition (CDK7 with cyclin H; enzyme activity; inhibitor; ADP detection; 10 µM): 12.9%

Cn1cc(-c2cc(F)cc(N3CCn4c(cc5c4CCCC5)C3=O)c2CO)cc(Nc2ccc(N3CCN(C4COC4)CC3)cn2)c1=O
inhibition (Protein kinase C gamma type (PRKCG, Homo sapiens, UniProt P05129); enzyme activity; inhibitor; 0.1 µM): 12%

C=CCc1ccc(O)c(-c2cc(CC=C)ccc2O)c1
inhibition (PDE4D; enzyme activity; inhibitor; radiometric; 50 µM): 42.7%

C[C@H](C(=O)N[C@H]1COc2ccccc2[C@@H]1S(C)(=O)=O)c1ccc(F)cc1
inhibition (Phospholipase A2, major isoenzyme (PLA2G1B, Sus scrofa, UniProt P00592); cell-free assay; inhibitor; 10 µM): -6%

COc1ccc(CC2NCCc3cc(OC)c(OC)cc32)cc1OC (stereo not drawn)
inhibition (CDK7 with cyclin H; enzyme activity; inhibitor; ADP detection; 10 µM): 22.5%

Clc1ccc2c(C3CCN(CCc4c[nH]c5ccccc45)CC3)c[nH]c2c1
inhibition (5-hydroxytryptamine receptor 1B (HTR1B, Homo sapiens, UniProt P28222); ligand displacement; radioligand; 10 µM): 100%

COc1c(-c2ccc3c(c2)OCO3)oc2c(ccc3occc32)c1=O
inhibition (CDK7 with cyclin H; enzyme activity; inhibitor; ADP detection; 10 µM): 30.4%

O=C(/C=C/c1ccc(O)cc1)c1ccc(O)cc1O
inhibition (PDE4D; enzyme activity; inhibitor; radiometric; 50 µM): 52%

C[C@@H]1CC[C@@]2(NC1)O[C@H]1C[C@H]3[C@@H]4CC=C5C[C@@H](O)CC[C@]5(C)[C@H]4CC[C@]3(C)[C@H]1[C@@H]2C
inhibition (CDK7 with cyclin H; enzyme activity; inhibitor; ADP detection; 10 µM): 22.4%

O=C1C[C@@H](c2ccc(O[C@@H]3O[C@H](CO)[C@@H](O)[C@H](O)[C@H]3O)cc2)Oc2cc(O)ccc21
inhibition (PDE4D; enzyme activity; inhibitor; radiometric; 50 µM): 14%

CN1CCc2cc3c(cc2[C@H]1[C@@H]1OC(=O)c2c1ccc1c2OCO1)OCO3
inhibition (CDK7 with cyclin H; enzyme activity; inhibitor; ADP detection; 10 µM): 22%

COc1cc(O)ccc1/C=C/C(=O)c1ccc(O)cc1
inhibition (PDE4D; enzyme activity; inhibitor; radiometric; 50 µM): 62.8%

COc1cc(Nc2ncc(F)c(Nc3ccc4c(n3)NC(=O)C(C)(C)O4)n2)cc(OC)c1OC
inhibition (Serine/threonine-protein kinase MAK (MAK, Homo sapiens, UniProt P20794); binding; competition with immobilised ligand; 10 µM): 0%

C=C(C)[C@@H]1CC=C2C(=CC[C@]3(C)[C@@H]([C@@H](CCC=C(C)C)C(=O)O)[C@H](O)C[C@@]23C)[C@@]1(C)CCC(=O)O
inhibition (PDE4D; enzyme activity; inhibitor; radiometric; 5 µM): 54.3%

C#Cc1n[nH]c2c(-c3cn([C@@H](C)c4ccccn4)c(=O)[nH]c3=O)cc(F)cc12
inhibition (Serine/threonine-protein kinase PAK 2 (PAK2, Homo sapiens, UniProt Q13177); enzyme activity; inhibitor; 0.1 µM): 4.1%

COC(=O)c1cc(O)c(O)c(O)c1
inhibition (PDE4D; enzyme activity; inhibitor; radiometric; 50 µM): -5.1%

COc1ccc(Cc2nccc3cc(OC)c(OC)cc23)cc1OC
inhibition (CDK7 with cyclin H; enzyme activity; inhibitor; ADP detection; 10 µM): -1.4%

Cc1cc(O)c2c(c1)C(=O)c1cc(O)cc(O)c1C2=O
inhibition (PDE4D; enzyme activity; inhibitor; radiometric; 50 µM): 45.4%

C[C@@H]1CCO[C@H]2Cn3cc(C(=O)NCc4ccc(F)cc4F)c(=O)c(O)c3C(=O)N12
inhibition (Gag-Pol polyprotein, integrase (gag-pol, Human immunodeficiency virus type 1 group M subtype B, UniProt P04585); enzyme activity; inhibitor; 50 nM): > 50%
